Experimental data reported in PMC5956897 (Journal of inorganic biochemistry, 2018).

Assays:
MDA-MB-231 cells [1] = test: Intracellular ROS detection with DCFH2-DA by flow cytometry; assay type: cell-based
Outline: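 Cells were seeded at 2.0 × 10⁵ per well and incubated overnight. They were treated for 2 h with test compound (50 μM) in phenol-red-free EMEM with 0.1% DMSO; the H₂O₂ control in PBS ran for 10 min. After PBS washes, cells took up DCFH₂-DA (30 μM) in warm PBS. They were detached with trypsin/EDTA, held on ice, and read by flow cytometry (488 nm excitation, 530/30 nm) within 1 h. n=3, mean ± SDM.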

MDA-MB-231 cells [2] = test: Cell cycle analysis; assay type: cell-based; conditions: MDA-MB-231, 10 μM, 12 h
MEL cells = test: Spectrophotometric hemoglobin quantitation in induced MEL cells; assay type: cell-based, murine

| Compound | DCF response compared to untreated control (MDA-MB-231 cells [1]; MDA-MB-231, positive control in PBS, 10 min) | ROS/RNS levels (DCF fluorescence) compared to untreated control (MDA-MB-231 cells [1]; MDA-MB-231, 50 μM, 2 h) | G0/1 accumulation (cell cycle arrest) (MDA-MB-231 cells [2]) | effect on hemoglobin production (MEL cells; 0.5 μM or 5 μM, 72 h, without SA) | decrease in intracellular hemoglobin concentrations (MEL cells; 72 h, without SA, statistically significant) | change in intracellular Hb concentrations (MEL cells; with succinylacetone (SA, 1 mM), normalized data) |
| --- | --- | --- | --- | --- | --- | --- |
| OO [H2O2, Hydrogen peroxide] | an order of magnitude higher than that of the untreated control |  |  |  |  |  |
| O=C(N/N=C/c1ccccc1O)c1ccncc1 [SIH, salicyl isonicotinoyl hydrazone] |  | significant decrease of DCF fluorescence | arrest at the G1/S interface | did not have major effects on hemoglobin production | less than 20% | did not result in statistically significant changes |
